High-throughput results as filed in PubChem BioAssay.
EBNA-1 inh: blocks EBNA-1 binding to DNA | EBNA-1 DNA binding, fluorescence polarization | inhibition, % at 14.8 µM | actives 0.34% (n = 300,000) | AID 1950; in the data active = inhibition above about 28%
NS3 helicase inh: inhibitors of Hepatitis C virus NS3 helicase. NS3 helicase DNA unwinding, Cy5 molecular beacon fluorescence. inhibition, % at 10.9 µM. actives 0.56% (n = 290,000). AID 1800;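 active = inhibition above the mean of all tested compounds plus 3 SD, set per campaign, cut at about 35% in these data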
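Assay system: hepatitis C virus NS3 helicase domain fragment enzyme. Also added: annealed dual-labelled DNA beacon duplex, ATP-started. Timing: 1 h reaction at 25 °C, ATP-initiated. Technique: Cy5 fluorescence at 0 and 60 min, beacon hairpin quenching. Evaluation: % inhibition of unwinding. Replication: one well per compound.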
HCV core dimer: HCV core protein dimerization inhibition | inhibition, % at 5 µM | actives 0.33% (n = 300,000) | AID 1899 | TR-FRET GST/Flag-core106 dimerization, 1536-well;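 active = inhibition above the mean of all tested compounds plus 3 SD, set per screening campaign, cut at about 45% in these data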
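Assay system: GST-tagged and Flag-tagged HCV core protein residues 1-106 / Times: compound-protein-antibody incubation 4 h at 22.5 °C / Signal: time-resolved FRET, ex 340 nm, em 617 and 671 nm / Evaluation: % inhibition based on acceptor/donor emission ratio / Benchmarks: wells lacking GST-core106 and wells with excess unlabelled core106 / Repeats: singlicate, one well per compound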
ZTA counter: ZTA (EBV) inhibition in EBNA-1 counter-screen. P03206. ZTA-DNA binding, fluorescence polarization. inhibition, % at 11 µM. actives 0.15% (n = 320,000). AID 2234; in the data active = inhibition above about 33%
Target sequence (P03206 whole entry, looked up): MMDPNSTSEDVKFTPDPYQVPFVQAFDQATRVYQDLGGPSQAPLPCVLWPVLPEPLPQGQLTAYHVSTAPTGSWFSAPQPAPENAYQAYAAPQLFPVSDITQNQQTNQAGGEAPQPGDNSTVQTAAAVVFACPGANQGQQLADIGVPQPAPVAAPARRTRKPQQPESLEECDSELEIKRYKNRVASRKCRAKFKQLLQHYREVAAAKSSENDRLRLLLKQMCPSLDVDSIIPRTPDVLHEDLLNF
Each line names hits and unclear results; the compound was inactive in the other large screens. Shown are actives, neighbours in structure and some others; about 1.2% of the full set was active somewhere.

Cc1ccc(S(=O)(=O)N2CCC(C(=O)Nc3ccc4c(c3)OCO4)CC2)cc1	none
COc1ccc(-c2noc3c2-c2nc(-c4ccccc4F)sc2CC3)cc1	none
CC(=O)c1ccc(N2CCN(C(=S)Nc3cccc(Cl)c3)CC2)cc1	EBNA-1 inh 55.9
CN(C(=O)COC(=O)C1COc2ccccc2O1)C1(C#N)CCCCC1 (stereo not drawn)	none (no result: EBNA-1 inh, NS3 helicase inh, HCV core dimer)
CCCN(Cc1nnc(-c2ccccc2Cl)o1)C(=O)COc1ccc(Cl)cc1	none (no result: EBNA-1 inh, NS3 helicase inh, HCV core dimer)
Cc1ccc(C)c(NC(=O)CSc2ccc(-c3cccs3)nn2)c1	none
CN(C)S(=O)(=O)c1cccc(NC(=S)N/N=C/c2cccc(O)c2)c1	none
N#CC(=C=[N-])C1=C(C#N)C(c2ccccc2F)C([n+]2ccccc2)C(O)(C2CC2)N1 (stereo not drawn)	HCV core dimer 51.9
Cc1c(NC(=O)Cn2[nH]c(=O)c3ccccc3c2=O)c(=O)n(-c2ccccc2)n1C	none
CCOc1ccc2nc3cc(NCc4ccc(OC)cc4)ccc3c(N)c2c1	ZTA counter 101.0
O=C(COC(=O)c1ccccc1Oc1ccccc1)NCc1ccco1	HCV core dimer 74
COc1ccc(C(=O)N/N=C(\C)c2ccc3c(c2)C2C=CCC2C(c2ccccc2)N3)cc1 (stereo not drawn)	HCV core dimer 67.1
O=C(CSc1nc2cc(Cl)ccc2s1)NC(=O)NCc1ccco1	HCV core dimer 57.0
O=C(COC(=O)C1CCN(S(=O)(=O)c2ccc3c(c2)OCCO3)CC1)Nc1ccc(C(F)(F)F)cc1	none
C/C(=N\Nc1nc(-c2cc(C)ccc2C)cs1)c1cc2ccccc2oc1=O	HCV core dimer 57.0
Cc1cc(C)cc(NC(=O)/C(C#N)=C/c2cn(CC(=O)NCc3ccco3)c3ccccc23)c1	EBNA-1 inh 39.8
CC(/C=C1\SC(=O)N(CC(=O)Nc2ccc(O)cc2)C1=O)=C\c1ccccc1	EBNA-1 inh 28
O=C(CN(CCc1ccccc1)C(=O)c1csnn1)NC1CCCC1	none
O=C(c1ccc(-c2nnc(Nc3ccccc3)c3ccccc23)cc1)N1C[C@H]2C[C@H](C1)c1cccc(=O)n1C2	HCV core dimer 60
CC(=O)N1CCc2c(sc(NC(=O)C3COc4ccccc4O3)c2C(N)=O)C1 (stereo not drawn)	none
Cc1ccc(-c2cc(C(=O)NCc3ccco3)c3ccccc3n2)s1	HCV core dimer 47
CC(C)(C)NC(=O)COC(=O)c1c2c(nc3ccccc13)CCC2	HCV core dimer 53
CCC(C)(C)NC(=O)C(Sc1ccccc1)c1ccccc1 (stereo not drawn)	none
CC(C)Cc1ccc(C(=O)Nc2ccc(Cc3ccncc3)cc2)o1	none (no result: EBNA-1 inh, HCV core dimer, ZTA counter)
O=C1CC(c2ccc(O)cc2)Oc2cc(O)cc(O)c21 (stereo not drawn)	none
Cc1ccc(C(C(=O)NCCc2ccccc2)N(C(=O)c2csnn2)C2CC2)cc1 (stereo not drawn)	none
CSCCC(NC(=O)c1cccc(C)c1)C(=O)OCN1C(=O)c2ccccc2C1=O (stereo not drawn)	none (no result: NS3 helicase inh)
COc1ccc(OCCC(=O)OCC(=O)NCc2ccco2)cc1	HCV core dimer 85.2
Cc1ccc(NC(=O)c2cc(-c3ccco3)nc3ccccc23)cc1S(=O)(=O)N1CCOCC1	HCV core dimer 69
CCOc1ccc(C(=O)CSc2nnc3ccccn23)cc1	none
CC1=NOC(=O)/C1=C\c1ccc(-c2ccc(Cl)cc2Cl)o1	NS3 helicase inh 37 (no result: EBNA-1 inh, HCV core dimer, ZTA counter)
CCc1ccccc1NC(=S)N(CCCN1CCOCC1)Cc1ccccn1	ZTA counter 82
COc1ccccc1NCCC(=O)OCC(=O)NCc1ccco1	HCV core dimer 58.2
COC(=O)c1ccccc1-c1cn(C)c2ccccc2c1=O	none
O=C1/C(=C\c2ccc(Br)o2)SC(=Nc2ccccc2)N1c1ccccc1	HCV core dimer 59
COc1ccc(S(=O)(=O)N(C(C)=O)c2ccc(OC(C)=O)c3ccccc23)cc1[N+](=O)[O-]	none
COc1ccc(O)c(/C=N/NC(=O)CCC(=O)Nc2cccc(C)c2)c1	none
CC(C)C(C(=O)O)N1C(=O)/C(=C/c2cccn2C)SC1=S (stereo not drawn)	none
Cc1cccc(C(=O)Nc2nc3ccc(S(C)(=O)=O)cc3s2)c1	none (no result: EBNA-1 inh, HCV core dimer, ZTA counter)
O=C(O)CCC(=O)NCc1c(Cl)cccc1Sc1ccc(Cl)cc1	none
COCCN=c1scc(-c2ccco2)n1/N=C/c1ccc(O)c(O)c1O	HCV core dimer 53.9
NC(=S)N/N=C/c1cccc(/C=N/NC(N)=S)c1	none
Cc1cc(C(=O)N/N=C2\CC(=O)c3ccccc32)c(C)n1-c1ccc(F)cc1	HCV core dimer 71
CC(=O)Oc1ccc(C(=O)[C@H]2[C@H]3C(=O)N(c4cccc5ccccc45)C(=O)[C@H]3[C@@H]3C=CC=NN32)cc1	HCV core dimer 52
CCn1ccnc1CNC(=O)CC1C(=O)NCCN1Cc1ccc(OC)cc1OC (stereo not drawn)	none
CCOC(=O)C(Cc1ccc(NC(=O)/C(=C/c2ccc(OC(C)=O)cc2)NC(C)=O)cc1)N1C(=O)c2ccccc2C1=O (stereo not drawn)	none
CCCCn1c(SCC(=O)c2ccc(OC)cc2OC)nc2cc(S(N)(=O)=O)ccc21	HCV core dimer 79
CCOc1ccc2nc(SCC(=O)NC(=O)NCc3ccco3)sc2c1	none
O=C(NCC(=O)N1CCN(S(=O)(=O)c2ccc3c(c2)OCCO3)CC1)c1ccccc1Cl	none (no result: EBNA-1 inh, NS3 helicase inh, HCV core dimer)
Cc1ccc(C)c(N(CC(=O)N/N=C/c2ccc(-c3ccc([N+](=O)[O-])cc3)o2)S(=O)(=O)c2ccccc2)c1	HCV core dimer 52
Cc1ccc(Nc2nc(=O)c3cc([N+](=O)[O-])ccc3s2)cc1	HCV core dimer 48
Oc1ccc(Cl)cc1C=Nc1ccccc1Br	none
O=c1oc2ccccc2cc1-c1csc(NN=C2CCCC2)n1	none
N#C/C(=C\c1cn(CCOc2ccccc2)c2ccccc12)C(=O)NCc1ccco1	none
CC(=O)c1ccc(S(=O)(=O)Nc2ccc(-c3ccc4nnc(C)n4n3)cc2)cc1	HCV core dimer 58.4
O=C(O)c1ccc2c(c1)C(=O)/C(=C/c1ccccc1)C2=O	none
O=C(COC(=O)c1cc(-c2cccs2)nc2ccccc12)NCc1ccco1	HCV core dimer 63
c1ccc(-c2csc3ncnc(N4CCN(Cc5ccc6c(c5)OCO6)CC4)c23)cc1	none
Cc1ccc(-n2nnnc2SCC(=O)Nc2ccc3c(c2)COC3=O)cc1C	HCV core dimer 49
CCCCn1c(N)nc2ccccc21	none
CC(C)Cn1c(N)c(C(=O)COC(=O)c2cc(-c3ccco3)nc3ccccc23)c(=O)n(C)c1=O	HCV core dimer 54
COC(=O)c1c(NC(=O)COC(=O)c2ccc(NC(=O)CC#N)cc2)sc2c1CCCCC2	HCV core dimer 62.1
CCCCCCNC(=O)c1cc(-c2ccco2)nc2ccccc12	HCV core dimer 64
CC(=O)c1cn(CC(=O)NCc2ccco2)c2ccccc12	none
COc1ccccc1NC(=O)OC(C)c1ccc(Cl)cc1 (stereo not drawn)	none
Cc1ccc(Cn2c(SCC(=O)Nc3cc(C)on3)nc3ccccc3c2=O)cc1	HCV core dimer 62
